High-throughput results as filed in PubChem BioAssay.
E-selectin induc = induces E-selectin expression in human endothelial cells. actives 0.37% (n = 260,000). HUVEC E-selectin immunofluorescence imaging; normalized: neutral wells 0, TNF-alpha wells 100. activation, % at 7.58 µM. P16581;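 active means mean E-selectin-positive cell signal at least 10% of the positive control, reached in at least 60% of replicates, without over 20% cell loss; inconclusive means no rule given, readout overlaps actives, possibly toxicity-flagged; inactive means the rest, including those meeting only one limit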
Target sequence (P16581 whole entry, looked up): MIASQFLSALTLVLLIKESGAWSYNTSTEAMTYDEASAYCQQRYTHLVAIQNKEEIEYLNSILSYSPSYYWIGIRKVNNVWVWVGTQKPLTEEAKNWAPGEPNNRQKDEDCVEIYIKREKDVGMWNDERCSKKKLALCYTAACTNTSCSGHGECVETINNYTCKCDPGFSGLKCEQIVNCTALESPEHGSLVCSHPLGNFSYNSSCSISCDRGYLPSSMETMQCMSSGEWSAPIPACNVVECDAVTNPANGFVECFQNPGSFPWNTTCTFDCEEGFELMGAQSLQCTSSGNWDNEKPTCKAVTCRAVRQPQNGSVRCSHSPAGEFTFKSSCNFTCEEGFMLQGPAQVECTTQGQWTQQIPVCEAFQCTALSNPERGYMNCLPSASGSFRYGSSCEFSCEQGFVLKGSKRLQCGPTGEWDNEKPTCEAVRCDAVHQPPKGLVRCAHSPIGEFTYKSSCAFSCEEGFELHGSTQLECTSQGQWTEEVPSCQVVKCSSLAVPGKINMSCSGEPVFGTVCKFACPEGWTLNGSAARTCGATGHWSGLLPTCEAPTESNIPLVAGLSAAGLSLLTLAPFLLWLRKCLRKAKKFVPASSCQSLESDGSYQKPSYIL
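Material: HUVEC primary endothelial cells; Amount: 3,000 cells per well; Dosing: single concentration; Medium: EGM-2 growth medium on 0.1% gelatin-coated wells; Read-out basis: percent E-selectin-positive cells; Signal: immunofluorescence imaging; Control set: TNF-alpha, DMSO.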
DENV2 CPE rescue = DENV2-induced cell death inhibition | DENV2-infected cells, cytopathic effect rescue, plate reader | CPE inhibition, % at 9.99 µM | actives 1.7% (n = 350,000) | AID 651640; in the data active means CPE inhibition above about 20%, passing the limit was not always enough; inconclusive means no clear call, values can overlap the other calls; tested in BHK-21 cells;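 further: 0% = median of neutral control wells and 100% = median of positive control wells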
Statin myotox sup = suppressors of simvastatin-induced myotoxicity in C2C12 myotubes; ATP luminescence, 48 h; scaled: DMSO 0, geranylgeraniol control 100; rescue of ATP level, % at 7.49 µM; actives 0.78% (n = 330,000); AID 602340;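 active means mean ATP rescue above about 67%, or every replicate alone reaching that limit, limit read from the data, passing the limit was not always enough; inconclusive means no clear call, values can overlap the other calls; inactive means mean under the limit and some replicate under it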;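 further: myotubes were challenged with 10 µM simvastatin during compound exposure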
* marks the source's active call; other numbers are inactive results; ? = inconclusive; nt = no result shown. Hits are enriched below; roughly 2.2% of the tested compounds scored in any of these assays.

SMILES	E-selectin induc	DENV2 CPE rescue	Statin myotox sup
C/C=C/c1ccc([C@@H]2[C@@H](CO)N(C(=O)c3cnccn3)C23CN(C(=O)C2CC2)C3)cc1	0	-7	nt
C[C@H](CO)N1C[C@H](C)[C@@H](CN(C)C(=O)Nc2ccc(F)cc2)Oc2ccc(NS(=O)(=O)c3ccc(F)cc3)cc2CC1=O	0	3	-13
CCOC(=O)CSc1nc2sc3c(c2c(=O)n1-c1ccc(OC)cc1)CCN(C)C3	0	7	11
O=C(c1ccc(Cl)cc1Cl)N1CCOCC1	0	-10	1
O=C(Nc1ccc2c(c1)OCCO2)C(c1ccncc1)n1c(=O)c(-c2ccco2)nc2ccccc21 (centres undefined)	0	17	nt
COCC(=O)Nc1ccc2c(c1)[C@@H]1C[C@H](CC(=O)NCc3ccc(OC)cc3)O[C@@H](CO)[C@@H]1O2	0	?	9
O=C(Cc1ccccn1)NCC[C@H]1CC[C@@H](NC(=O)Nc2ccccc2)[C@H](CO)O1	0	-2	1
C[C@H](CO)N1C[C@H](C)[C@H](CN(C)C(=O)Nc2cccc3ccccc23)Oc2ccc(NC(=O)Nc3cccc4ccccc34)cc2CC1=O	1	-5	15
CCCNC(=O)Nc1ccc2c(c1)C(=O)N(C)C[C@H](OC)[C@@H](C)CN(Cc1ccncc1)[C@H](C)CO2	0	nt	-5
C[C@@H]1CN([C@@H](C)CO)C(=O)Cc2cc(NS(=O)(=O)c3ccc(F)cc3)ccc2O[C@@H]1CN(C)S(=O)(=O)c1ccc(F)cc1	0	-6	3
COc1ccc(CN(C)C[C@@H]2OCCCC[C@H](C)Oc3ccc(NC(=O)Cc4ccccc4)cc3C(=O)N([C@H](C)CO)C[C@H]2C)cc1	0	13	nt
O=C(c1ccc([N+](=O)[O-])o1)N1CCN(c2nc3ccc(F)cc3s2)CC1	nt	-6	68*
Cc1ccc(S(=O)(=O)N[C@H]2CC[C@@H](CCNC(=O)C3CCC3)O[C@H]2CO)cc1	-1	2	1
C[C@@H]1CN([C@@H](C)CO)C(=O)c2cc(NC(=O)CCCN(C)C)ccc2O[C@H]1CN(C)Cc1ccc(Oc2ccccc2)cc1	-6	12	1
CCN(C[C@@H]1[C@@H](c2ccc(C3=CCCCC3)cc2)[C@@H](CO)N1C(C)=O)C(C)=O	0	-2	nt
COCC(=O)N(C)C[C@H]1Oc2ncc(C#Cc3cccnc3)cc2C(=O)N([C@H](C)CO)C[C@H]1C	1	24*	6
O=C(COC(=O)/C=C/c1cccc([N+](=O)[O-])c1)Nc1cccnc1Cl	124*	6	nt
Cc1ccc(OCCCCNC(C)c2ccccc2)c(C)c1 (centres undefined)	nt	29*	7
O=C([C@H]1[C@H](CO)[C@H]2Cn3c(cccc3=O)[C@@H]1N2Cc1ccccc1)N1CCCCC1	0	0	12
COc1ccc(CCN(C)C(=O)CSc2nc3ccccc3c(=O)n2CC2CCCO2)cc1OC (centres undefined)	0	21*	27
C[C@H]1CN([C@@H](C)CO)S(=O)(=O)c2ccc(C3=CCCCC3)cc2O[C@@H]1CN(C)C(=O)c1ccccc1	0	-9	-59
O=S(=O)(c1ccc2c(c1)OCCO2)N1CCCN(S(=O)(=O)c2c(F)cccc2F)CC1	0	90*	-19
Cc1ccc(NC(=O)CCNS(=O)(=O)c2ccc3[nH]c(=O)oc3c2)cc1F	0	1	111*
COc1cc(NC(=O)C/C(C)=N/NC(=O)C2CCCCC2)c(OC)cc1Cl	56*	?	34
COC(=O)CNC(=O)C1Nc2ccccc2C2C=CCC12 (centres undefined)	nt	15	0
SMILES	E-selectin induc	DENV2 CPE rescue	Statin myotox sup
Cn1cnc2nc[nH]c2c1=S	nt	5	75*
COC(=O)C[C@H]1CC[C@@H]2[C@H](COc3ccc(NC(=O)c4ccccc4)cc3C(=O)N2C)O1	0	4	7
O=C(NCC1(c2ccccc2)CCCC1)c1ccc(Br)cc1	0	nt	nt
COc1ccccc1S(=O)(=O)N1CC[C@@H]2[C@H]1c1cc(-c3ccc(C#N)cc3)ccc1N(C)[C@H]2CO	0	1	-28
CNC[C@H]1OCCCC[C@@H](C)Oc2ccc(N)cc2C(=O)N([C@H](C)CO)C[C@H]1C	0	nt	15
CC(C)(O)C#Cc1ccc([C@@H]2[C@H](CO)N3CCCCN(S(C)(=O)=O)C[C@@H]23)cc1	0	37*	10
COc1ccc(/C=C2\SC(=O)N(CCCC(=O)Nc3ccc(C(=O)O)cc3)C2=O)cc1	0	97*	-1
Cc1noc(C)c1S(=O)(=O)N(C)C[C@@H]1OCCCC[C@H](C)Oc2ccc(NC(=O)NC3CCCCC3)cc2C(=O)N([C@H](C)CO)C[C@H]1C	0	?	nt
Cc1ccc(CC(=O)c2ccc(Cl)cc2)cc1	0	?	133*
C[C@@H]1CN([C@@H](C)CO)C(=O)CCCn2cc(nn2)CO[C@@H]1CN(C)S(C)(=O)=O	1	nt	-5
O=C(NS(=O)(=O)c1ccccc1[N+](=O)[O-])[C@H]1O[C@@H](n2ccc(=O)[nH]c2=O)[C@H](O)[C@@H]1O	1	-7	nt
O=CN1CCC(=O)N(Cc2ccccc2)c2ccccc21	nt	nt	109*
C[C@H]1CCCCO[C@H](CN(C)C(=O)Nc2ccc3c(c2)OCO3)[C@@H](C)CN([C@@H](C)CO)C(=O)c2cc(NC(=O)Cc3ccccc3)ccc2O1	0	27*	nt
COc1cccc(S(=O)(=O)Nc2ccc3c(c2)C(=O)N(C)C[C@@H](OC)[C@@H](C)CN[C@H](C)CO3)c1	0	22*	2
O=C(c1cccc(-c2nnc(-c3ccccc3)o2)c1)N1CCCCC1	nt	nt	121*
O=C(C[C@@H]1CC[C@@H]2NC[C@@H](O)COC[C@H]2O1)NCCc1ccccc1	0	-2	5
COc1ccc(C2c3[nH]c4ccccc4c3C[C@H]3C(=O)N(c4ccccc4C(=O)N4CCC(C(=O)O)CC4)C(=O)N23)cc1 (some centres undefined)	nt	-10	-1
COc1ccc(CC(N)c2csc(NC(=O)c3ccc(F)cc3)n2)cc1 (centres undefined)	0	2	-2
C[C@@H]1CN([C@@H](C)CO)C(=O)c2cc(/C=C/c3ccccc3)cnc2O[C@@H]1CN(C)C(=O)c1ccc2c(c1)OCO2	0	?	3
C[C@H](O)C#Cc1ccc2c(c1)O[C@H](CN(C)C(=O)CN(C)C)[C@H](C)CN([C@H](C)CO)S2(=O)=O	0	42*	nt
